# CSC inhib: blocks cancer stem cells | cancer stem cell-like cells viability, luminescence | inhibition, % at 7.5 µM | 300,000 tested, 1.1% active | AID 2717; in the data active means inhibition above about 75%; tested in HMLE shEcad cells
# Mdm2-MdmX inh: disrupts the human Mdm2-MdmX interaction; 330,000 tested, 3% active; inhibition, % at 8 µM; O15151+Q00987; SaOS-2 split-luciferase Mdm2/MdmX complementation, luminescence;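 active means inhibition of at least 50% at 8 µM in the primary screen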
# Target sequence (O15151 whole entry, looked up): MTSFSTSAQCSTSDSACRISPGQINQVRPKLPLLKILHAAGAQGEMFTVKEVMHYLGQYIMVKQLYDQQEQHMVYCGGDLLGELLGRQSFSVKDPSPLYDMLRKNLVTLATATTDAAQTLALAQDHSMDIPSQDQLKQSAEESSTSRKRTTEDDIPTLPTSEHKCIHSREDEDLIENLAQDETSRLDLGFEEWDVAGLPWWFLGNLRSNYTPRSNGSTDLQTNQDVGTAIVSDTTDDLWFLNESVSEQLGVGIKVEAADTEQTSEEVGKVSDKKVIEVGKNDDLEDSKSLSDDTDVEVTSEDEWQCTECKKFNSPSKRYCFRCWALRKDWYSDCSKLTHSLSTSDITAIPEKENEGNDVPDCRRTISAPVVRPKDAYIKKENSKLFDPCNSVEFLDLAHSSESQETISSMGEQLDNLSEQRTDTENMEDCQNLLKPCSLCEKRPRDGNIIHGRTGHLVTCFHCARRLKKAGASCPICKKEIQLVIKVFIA
# Target sequence (Q00987 whole entry, looked up): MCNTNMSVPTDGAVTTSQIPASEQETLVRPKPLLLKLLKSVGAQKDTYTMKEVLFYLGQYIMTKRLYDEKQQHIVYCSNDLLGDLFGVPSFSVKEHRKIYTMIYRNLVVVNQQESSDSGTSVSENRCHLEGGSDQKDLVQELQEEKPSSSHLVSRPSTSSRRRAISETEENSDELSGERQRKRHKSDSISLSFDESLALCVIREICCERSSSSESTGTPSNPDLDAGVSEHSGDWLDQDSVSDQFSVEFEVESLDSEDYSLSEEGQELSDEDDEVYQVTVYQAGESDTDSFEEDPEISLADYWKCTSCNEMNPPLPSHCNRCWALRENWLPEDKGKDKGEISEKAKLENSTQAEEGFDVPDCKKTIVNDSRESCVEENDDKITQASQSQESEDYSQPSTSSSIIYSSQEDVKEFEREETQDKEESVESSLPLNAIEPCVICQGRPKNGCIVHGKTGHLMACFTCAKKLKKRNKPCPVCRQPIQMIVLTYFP
# SKKanGAS inh: SKKanGAS growth inhibition; S. pyogenes SKKanGAS, kanamycin growth, BacTiter-Glo, 6 h; inhibition, % at 7.5 µM; 300,000 tested, 1.3% active; AID 1662;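 active means mean replicate score, as percent of positive control median, at least 50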;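 further: strain carries kanamycin resistance gene driven by streptokinase promoter and grows in 40 µg/ml kanamycin; loss of luminescence reflects streptokinase promoter inhibition or plain growth inhibition; 0% = median of DMSO wells and 100% = positive control at its reference dose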
# Calb FLC: C. albicans growth modulation with fluconazole; C. albicans CaCi-2 (fluconazole-resistant clinical isolate) + fluconazole, Alamar Blue growth, 48 h; growth inhibition, % (test concentration not listed); 300,000 tested, 0.57% active;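 active means growth inhibition above about 58% in most replicates, limit read from the data, passing the limit was not always enough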;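 further: all wells also contain fluconazole at 8 µg/ml as a sub-toxic cotreatment; 0% = median of DMSO wells and 100% = median of geldanamycin control wells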
# T cruzi repl: blocks replication of Trypanosoma cruzi; inhibition, % (concentration not given with the values); T. cruzi beta-gal in NIH3T3, luminescence, 90 h; 300,000 tested, 1.4% active;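 active means mean inhibition across valid replicates above about 55%, limit read from the data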;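 further: signal also drops with host cell toxicity which is not excluded here; 0% = plate median of DMSO wells and 100% = zero luminescence signal; higher percent means less beta-gal luminescence so fewer parasites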
#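 System: Mouse NIH/3T3 fibroblasts infected with β-gal-expressing T. cruzi Tulahuen C4 | Quantity: NIH/3T3 cells, 5,000 per well | Reagent: 5000 reporter trypomastigotes per well | Dosing: Compound pinned at 50 nL/well, DMSO | Schedule: 3 h host attachment, then at least 90 h co-culture | Detection: GalScreen luminescence, 60 min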
# Beta cell apopt: blocks beta cell apoptosis | INS-1E cytokine-induced death, ATP luminescence, 48 h; percent of positive-control rescue, neutral wells zero | protection from apoptosis, % (concentration not given with the values) | 300,000 tested, 0.8% active | AID 435005;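 active means Every replicate reaches about 75%, or at least half do and their mean reaches it too, limit read from the data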;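 further: 0% = cytokine-treated negative control wells and 100% = positive control rescue; higher means more ATP so stronger rescue from cytokine killing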
# Mdm2 MdmX conf: confirmation of human Mdm2/MdmX interaction inhibitors; shares compounds with Mdm2-MdmX inh; Mdm2-MdmX binding, luminescent assay; inhibition, % at 8 µM; 10,000 tested, 55% active; AID 489028; in the data active means inhibition above about 40%
# FLuc counter: inhibits full-length luciferase, flagging false Mdm2/MdmX hits; shares compounds with Mdm2-MdmX inh; SaOS-2 full-length luciferase counterscreen, luminescence; inhibition, % at 8 µM; 6,200 tested, 77% active;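 active means mean inhibition at 8 µM reaching about 37%, which flags the compound as non-specific, limit read from the data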;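 further: p53-null SaOS-2 cells with luciferase driven by a doxycycline-inducible promoter; compound on cells about two nights before reading with doxycycline added after day one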
# Starred values were filed as active, the others as inactive; ? = inconclusive; . = no result given. Compounds with a hit are over-represented: about 5.7% of the library has one in this group of screens.
SMILES,CSC inhib,Mdm2-MdmX inh,SKKanGAS inh,Calb FLC,T cruzi repl,Beta cell apopt,Mdm2 MdmX conf,FLuc counter
Cc1cc(C(=O)Nc2c(C)nn(Cc3c(Cl)cccc3Cl)c2C)no1,13,24,-1,26,5,-7,.,.
CN=C1c2c(-c3ccccc3)c3cc(OC)ccc3n2CCN1C,-6,51*,6,-20,.,-4,21,.
CN1CCN(c2cc(-c3cc(O)c4ncccc4c3)ccn2)CC1,22,60*,.,.,.,3,45*,20
Cc1ccc(/C([O-])=C(/C(=S)Nc2ccc(SC(F)F)cc2)[n+]2ccccc2)cc1[N+](=O)[O-],-19,-9,-3,?,16,-3,.,.
COc1ccc(/C=N/NC(=O)c2cccnc2)cc1COc1ccc([N+](=O)[O-])c(C)c1,48,52*,5,-17,-14,13,55*,48*
CCOC(=O)c1[nH]c2c(c1C)C(=O)CC(c1ccc(F)cc1)C2 (stereo not given),60,59*,-1,4,-11,37,54*,63*
O=C(COc1ccccc1)Nc1nnc(S(=O)(=O)Nc2ccccc2)s1,-5,21,13,-8,8,0,.,.
CCCn1c(SCC(=O)O)nc2ccccc21,-14,24,-2,-3,1,0,.,.
O=C(CCC(=O)Nc1ccccc1Cl)NNC(=O)C1CCCCC1,3,18,.,.,.,-3,.,.
COc1ccc(S(=O)(=O)N2c3cc(C)ccc3OCC2C(C)(C)C)cc1 (stereo not given),47,56*,34,3,29,4,61*,63*
O=C(O)CCn1cc(-c2ccc(F)cc2)nc1-c1ccncc1,1,9,.,.,.,-3,.,.
O=C(c1ccco1)N1CCN(C(=O)c2ccc(-c3ccccc3Cl)o2)CC1,1,-38,.,.,.,0,.,.
C[C@@H]1NC(=O)[C@H](CCCN=C(N)N)NC(=O)c2cc([N+](=O)[O-])cc(I)c2OCC[C@@H](C(=O)NC(CC(=O)O)C(N)=O)NC1=O (stereo not given in full),-17,8,0,-2,-7,3,.,.
Cc1cccc(N2CCN(C(=O)c3ccccc3OCc3c(C)noc3C)CC2)c1C,-16,14,1,-4,8,-20,.,.
CC(NC(=O)C(=O)N1CCCCC1)C(c1cccs1)N1CCN(C)CC1 (stereo not given),8,8,-2,8,-15,-3,.,.
CCCc1cc(=O)[nH]c(SCC(=O)NCCN2C(=O)CSC2=O)n1,15,-7,.,.,.,-5,.,.
CS(=O)(=O)c1cnc(-c2ccccc2)nc1Sc1ccc(F)cc1,.,14,-7,0,-1,.,.,.
CCc1nnc(NC(=O)c2nc(Cl)ccc2Cl)s1,-23,8,1,4,-1,-4,.,.
Cc1cc(C)c(OCC(=O)Nc2nc(-c3ccccn3)cs2)c(C)c1,-6,53*,97*,1,70*,1,33,46*
Cc1ccccc1-c1noc(-c2ccc(Cl)cc2)n1,-4,-133,-8,-4,-14,3,.,.
COc1ccc(NC(=O)c2cc(=O)[nH]c(=O)[nH]2)cc1S(=O)(=O)Nc1ccccc1Cl,6,14,0,-2,-15,4,.,.
CCn1c(O)c(/C=N/N=C2CCCC2)c2ccc(C3=NNC(=O)CC3)cc21,0,-12,14,-7,1,0,.,.
O=C(c1ccc(Cl)cc1)C(CN1CCCC1)c1ccccc1 (stereo not given),35,71*,-8,2,36,61,34,.
Cc1ccc2[nH]c3c(=O)n(CC(=O)NCCCN4CCN(c5ccc(F)cc5)CC4)ncc3c2c1,-16,69*,5,7,8,-1,36,.
O=C(NC1CCCN(Cc2ccc(Cl)cc2)C1)c1cnc2ccccn2c1=O (stereo not given),11,22,0,-4,23,1,.,.
SMILES,CSC inhib,Mdm2-MdmX inh,SKKanGAS inh,Calb FLC,T cruzi repl,Beta cell apopt,Mdm2 MdmX conf,FLuc counter
Cn1c(SCC(=O)NCc2ccc(F)cc2)nc2c([nH]c3ccccc32)c1=O,6,75*,-5,-2,7,-1,-8,.
CCOc1ccc(CN(C)CC(O)COC(c2ccc(OC)cc2)c2ccc(OC)cc2)cc1 (stereo not given),-4,59*,11,1,43,0,29,.
COC(=O)[C@@]12CCCCN1[C@H](c1ccc(-c3ccc(Cl)c(Cl)c3)cc1)[C@H]1C(=O)N(C)C(=O)[C@H]12,.,67*,.,.,.,4,20,.
Cc1cccc(OCCCN2C(=O)C(=O)c3cc(C)ccc32)c1,18,59*,-11,-2,30,-2,69*,65*
O=C(Oc1c(-c2ccccc2)c(=O)n2c3c(cccc13)CC2)c1ccco1,-2,54*,19,4,6,-4,12,.
CCN1CCN(c2ccc(NC(=O)CCc3c(C)nc4c(-c5ccc(F)cc5)c(C)nn4c3C)cc2)CC1,81*,55*,10,?,64*,12,36,.
CCOC(=O)c1ccccc1NC(=O)CSc1ccc(-c2ccccn2)nn1,-3,75*,4,15,24,-4,77*,36*
CCOc1ccc(S(=O)(=O)Nc2ccc(O)c(Sc3ncn[nH]3)c2)cc1,6,-3,0,1,-27,.,.,.
COC(=O)c1cc(CNC(=O)c2ccccc2OCc2c(C)noc2C)ccc1OC,-20,4,-4,-1,3,-5,.,.
COc1ccc(OCc2cccc(C(=O)Nn3cc([N+](=O)[O-])cn3)c2)cc1,42,79*,3,?,10,9,71*,4
CC(/C=C/C=C/c1ccccc1)=N\NC(=O)c1cccnc1,-11,-6,-3,17,-19,3,.,.
O=C(CCc1nnc2ccc(NCc3ccccc3)nn12)NC1CCCC1,5,26,2,-4,10,.,.,.
COc1ccc(/C=C2\SC(=S)N(CCC(=O)NCCc3ccc(O)cc3)C2=O)cc1,-5,79*,1,4,-4,-10,71*,27
N=c1c(C(=O)NCc2ccccc2)cc2c(=O)n3ccccc3nc2n1CCCN1CCOCC1,.,30,.,.,.,5,.,.
CC(C)n1cc(CN2CCC(C(=O)Nc3cccc(-c4cccc(Cl)c4)c3)CC2)cn1,31,99*,-5,21,36,7,47*,66*
Cc1ccc(OCC(=O)N2CCC(C)CC2)c([N+](=O)[O-])n1,.,2,.,.,.,5,.,.
C=CCn1c(O)c(N=NC(=S)Nc2cccc(OC)c2)c2ccccc21,42,58*,87*,45,59*,59,40*,48*
CCN1C(=O)[C@@H]2[C@@H](c3ccc(-c4ccc(Cl)c(Cl)c4)c(OC)c3)N3CCC[C@@]3(C(=O)OC)[C@@H]2C1=O,27,67*,.,.,.,-2,23,.
O=C(Nc1nc(-c2ccccn2)cs1)c1cc(S(=O)(=O)N2CCOCC2)ccc1F,.,53*,.,.,.,.,29,.
Cc1ccc2oc(C(Cl)(Cl)Cl)cc(=O)c2c1,33,74*,1,35,4,12,53*,60*
COc1ccc2c(C)nc(Nc3nc(-c4ccccc4)cc(=O)[nH]3)nc2c1,107*,73*,74*,7,37,35,-16,.
